In the library only some 8.8% were active in any assay of this set; here they are far more common.
RORA act = RORA (human) activation | P35398 | CHO-K1 Gal4-RORA LBD luciferase reporter, luminescence; percent increase over mock-subtracted basal signal | activation, % at 10 µM | 65,000 tested, 1.5% active;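 active means activation above the mean of all tested compounds plus 3 SD, cut at about 49% in these data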
Target sequence (P35398 whole entry, looked up, the tested form may be a part): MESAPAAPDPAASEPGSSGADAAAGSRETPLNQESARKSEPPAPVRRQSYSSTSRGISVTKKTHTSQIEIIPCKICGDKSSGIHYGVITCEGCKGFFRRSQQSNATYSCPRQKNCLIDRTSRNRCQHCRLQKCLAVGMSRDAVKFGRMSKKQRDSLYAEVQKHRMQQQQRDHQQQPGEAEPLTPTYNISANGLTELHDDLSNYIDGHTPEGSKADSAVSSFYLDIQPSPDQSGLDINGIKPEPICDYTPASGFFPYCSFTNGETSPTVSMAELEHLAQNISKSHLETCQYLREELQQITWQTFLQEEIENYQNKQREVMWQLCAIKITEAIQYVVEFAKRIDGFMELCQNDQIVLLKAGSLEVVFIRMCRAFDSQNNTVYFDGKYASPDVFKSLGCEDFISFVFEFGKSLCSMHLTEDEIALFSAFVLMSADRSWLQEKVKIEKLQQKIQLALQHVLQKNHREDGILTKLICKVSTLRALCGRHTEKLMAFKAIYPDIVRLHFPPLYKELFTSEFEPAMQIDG
SF-1 act = SF-1 (human) activation; Q13285; CHO-K1 Gal4-SF-1 LBD luciferase reporter; % increase over DMSO SF-1-specific signal; activation, % at 10 µM; 65,000 tested, 1.9% active;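 active means activation above the mean activation of all tested compounds plus 3 SD, cut at about 50% in these data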
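Test system: CHO-K1 cells with Gal4–hSF-1 LBD chimera plus Gal4-driven luciferase; Input: 4,000 cells/well; Compound: 10 µM only; Times: 20 h compound treatment, 37 °C; Measured by: steady-glow luciferase luminescence, read after 15 min reagent incubation; Measure: percent activation versus DMSO; Control set: DMSO and mock-transfected background; Replicates: one test per compound.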
M1 antagonist = M1 muscarinic receptor (rat) antagonism | CHO-M1 cells, Fluo-4 calcium, ACh EC80 antagonist mode; hits give low values | AID 628 | 64,000 tested, 3.4% active | P08482 | B-score at 10 µM;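 active means calcium fluorescence response, raw or row-and-column corrected B-score, differing from the plate sample mean either way at a set confidence level, mostly lower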
M1 ag = agonists of M1 muscarinic receptor; CHO-M1 cells, Fluo-4 calcium fluorescence, agonist mode; hits give high values; B-score at 10 µM; 64,000 tested, 3% active; AID 626;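 active means fluorescence rise, raw or as B-score row- and column-corrected plate score, outside the 99.7% band of its plate's samples, either direction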
S1P3 agonist = activates the human S1P3 receptor; Q99500; S1P3 NFAT-BLA reporter cells, agonism, FRET ratio; relative to 1 µM S1P, basal subtracted; activation, % at 4.5 µM; 60,000 tested, 0.1% active; AID 373;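 active means activation above the screen-wide mean plus 3 SD, cut at about 4.5% in these data, passing the limit was not always enough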
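Measure – % activation relative to 1 µM S1P (100%), per plate · System – stable CHO line with human S1P3, Gα16, NFAT-BLA reporter · Timing – cells plated overnight, compound 4 h 37 °C, substrate 2 h RT · Technique – fluorescent BLA substrate, ex 405 nm, em 460/535 nm ratio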
S1P1 ag pot = agonists and agonism potentiators of human S1P1 receptor. activation, % at 9.5 µM. AID 449. S1P1 CRE-bla cells, forskolin, beta-lactamase FRET, potentiator mode; S1P1 agonist co-added at EC20, 2 nM; 100% = saturating reference agonist, 0% = basal. 56,000 tested, 0.57% active;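 active means activation above a cutoff set at the mean activation of all tested compounds plus 3 SD, cut at about 54% in these data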;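 further: forskolin at 4 µM as EC80 and the EC20 agonist is SEW2871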
Numbers stand for hits; . = inactive; / = no result given.

SMILES	RORA act	SF-1 act	M1 antagonist	M1 ag	S1P3 agonist	S1P1 ag pot
Cc1ccc(C2=N/C(=C/N3CCOCC3)C(=O)O2)cc1	.	54.8	.	.	.	.
CN(C)S(=O)(=O)c1ccc(C(=O)NCCOc2ccccc2)cc1	.	56	.	.	.	.
COc1ccc2noc3c2c1C(=O)c1ccccc1-3	.	.	-12	354	.	.
CCc1nccn1S(=O)(=O)c1ccc(Br)cc1Br	.	.	.	.	.	.
COc1ccc(OCCSc2ncccn2)cc1	.	56	.	.	.	/
COc1ccc(NC(=O)C2CCCN2c2ccc(OC)c(OC)c2)cc1OC (stereo not given)	.	.	.	.	/	/
CN=Cc1cc(-c2ccccc2)sc1O	.	56	.	.	.	.
CCOC(=O)NC(NC(=O)OCC)C(=O)c1ccccc1	.	.	/	/	.	.
C=CCNc1ncnc2c1cnn2-c1ccc(C)cc1C	.	.	.	.	.	.
Nc1nc(CSc2ncn(-c3ccccc3)n2)cs1	.	59.4	.	.	.	.
Cc1ccc(S(=O)(=O)NCCCCCC(=O)N(C)C)cc1	.	.	.	.	.	.
Cn1c(C(=O)NCc2ccccn2)cc2c(=O)n3ccccc3nc21	52.9	60.6	.	.	.	.
CC1=CC(C)=Nc2ccc(C)cc2N1	58	76	.	.	.	.
CC(=O)OCn1nnc2ccccc2c1=O	.	.	.	.	.	.
Cc1nc2ccccc2n1-c1ccccc1	.	.	.	.	.	.
COc1ccc(OC)c(-n2c(-c3cccc(O)c3)n[nH]c2=S)c1	.	.	.	.	.	.
CCC(C)OC(=O)c1[nH]c2c(c1C)C(=O)CC(c1ccc(N(C)C)cc1)C2 (stereo not given)	.	56.8	.	.	.	.
Cc1c(S(=O)(=O)N2CCN(c3cccc(C(F)(F)F)c3)CC2)c(=O)n(C)c(=O)n1C	.	.	.	.	.	.
CCC1(CC)C(=O)NC(=O)NC1=NCCc1c[nH]c2ccccc12	.	.	.	.	.	.
COc1ccc(/C=C/C2=NC(=C\N(C)C)/C(=O)O2)cc1	.	50.5	.	.	.	.
CC1=CC(=C2C(=O)c3ccccc3C2=O)C=C(C)N1Cc1ccco1	.	.	.	.	.	.
CCCC1=C(C(=O)OCC)C(c2ccc(O)cc2)n2ncnc2N1 (stereo not given)	.	.	.	.	.	.
CCOC(=O)C(N)CSC1CC(=O)N(c2ccc(C(=O)OC)cc2)C1=O (stereo not given)	.	.	.	.	.	.
CCc1c(C)nc(SCC(=O)N2CCc3ccccc32)[nH]c1=O	.	.	.	.	.	.
Cc1c(-c2nc(N)nc(Nc3ccccc3F)n2)oc2ccccc12	107.8	72.8	.	.	.	.
SMILES	RORA act	SF-1 act	M1 antagonist	M1 ag	S1P3 agonist	S1P1 ag pot
Cc1cccc2nc(=S)n(C(=O)c3ccco3)n12	56.0	.	.	.	.	.
Cn1c(-c2ccc3ccccc3n2)nc2cnccc21	54.6	64.7	.	.	.	.
COc1ccc(CCNC(=O)c2ccc(=O)[nH]n2)cc1OC	.	.	.	.	.	.
O=c1c(-c2ccc(F)cc2)coc2c3c(ccc12)OCCO3	.	62.7	.	.	.	.
CCOC(=O)CSc1nc2ccccc2c(=O)n1NC(=O)c1ccccc1	.	56.0	.	.	.	.
COc1ccc(S(=O)(=O)N(C)CC(=O)O)c2ccccc12	.	.	.	.	.	.
CCc1ccc(CCC(=O)Nc2ccc(C)c(C)c2)o1	.	56	.	.	.	.
CC(=O)c1cccc(NC(=O)c2cc(C(C)C)on2)c1	55	74	.	.	.	.
CCCCOc1ccc(C)cc1CN(CCO)CCO	.	.	2.05	.	.	.
CCOC(=O)Cn1c(=N)n(Cc2ccccc2)c2ccccc21	.	.	.	.	.	.
CCn1c(=O)c2cc(C(=O)N3CCN(C(=O)c4ccco4)CC3)sc2c2ccccc21	.	.	.	5.21	.	.
Cc1ccc(-c2nsc3c(N4CCC(C(N)=O)CC4)ncnc23)cc1	.	.	.	.	.	.
C#CCOC(=O)c1ccccc1C(=O)n1nnc2ccccc21	.	.	.	-2.27	.	.
COc1ccccc1-n1c(=O)oc2ccc(Cl)cc2c1=O	.	.	.	.	.	.
O=S(=O)(c1ccccc1)c1cccc(S(=O)(=O)N2CCCCC2)c1	.	.	/	/	.	.
c1csc(-c2nc3ccccc3[nH]2)c1	.	94.5	.	.	.	/
COC(=O)c1[nH]c2ccccc2c1NC(=O)CN1CCN(C(=O)c2ccco2)CC1	.	.	.	.	.	.
O=C(c1ccco1)n1c(=S)nc2ccccn21	76.7	.	.	.	.	.
COC(=O)c1ccc(N2C(=O)CC(SCCN)C2=O)cc1 (stereo not given)	51.4	.	.	.	.	.
CCNC(=O)NC(=O)COC(=O)c1ccccc1SCC(=O)NC(=O)NCC	.	69	.	.	.	.
Cc1ccc(CS(=O)(=O)CCC(=O)N2CCOCC2)cc1	.	.	.	.	.	.
O=C(CC(Nc1ccc(F)cc1)C(=O)O)c1ccccc1 (stereo not given)	62	.	.	.	.	.
O=C(Oc1ccc(-n2cnnn2)cc1)c1ccco1	.	.	.	.	.	.
O=c1c2cccc3c(N4CCOCC4)ccc(c32)c2nc3ccccc3n12	.	.	.	7.17	.	.
c1ccc(CSc2ncn(-c3ccccc3)n2)cc1	.	81.0	.	.	.	.
SMILES	RORA act	SF-1 act	M1 antagonist	M1 ag	S1P3 agonist	S1P1 ag pot
Cc1cccc(NC(=O)c2cc3ccccc3o2)c1	.	89.5	.	.	.	.
CC1CCN(Cc2nc3c(c(=O)n(C)c(=O)n3C)n2CCCc2ccccc2)CC1	.	.	.	.	.	.
CCOC(=O)C1CCCN(c2nc3ccccc3nc2C(C#N)C(=O)OCC)C1 (stereo not given)	.	.	.	.	.	.
COc1ccc(OCCCSc2ncccn2)cc1	63	.	.	.	.	.
Cc1ccc(C(=O)CSc2nnc(-c3ccco3)n2Cc2ccccc2)cc1	.	.	.	.	/	/
O=C(Nc1cccc(Br)c1)c1cc2ccccc2o1	71.0	.	.	.	.	.
CCOC(=O)c1cc2c(=O)n3ccccc3nc2n(CC(C)C)c1=NC(=O)c1ccco1	.	.	.	.	/	/
O=C(NC1CCS(=O)(=O)C1)OC1CCCCC1 (stereo not given)	.	.	.	.	.	.
O=C(CSc1ncccc1-c1nc2ccccc2[nH]1)NCc1ccco1	.	.	.	.	.	.
Cc1ccc(-c2nc3ccccc3[nH]2)s1	50.2	.	.	.	.	.

Source: PubChem BioAssay
